Measured values taken from the array DNA melting data of Ke et al. (doi:10.1101/2024.01.08.574731).

How the values were obtained:
[1] = folding enthalpy; higher = less favourable; fluorescence melt of hairpins on a sequencing array, two-state fit; settings: sodium 0.088 M
How it was run: (§1)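 With Cy3 and quencher oligos annealed, library hairpins on a sequenced MiSeq flow cell were imaged for Cy3 fluorescence in 50 mM Na-HEPES pH 8.0, 25 mM NaCl, in 2.5 °C steps up to 60 °C. Melting temperature and folding enthalpy were derived from bootstrapped two-state fits of signals normalised to pre-quench Cy3 and to control constructs. Four replicates were combined by inverse variance, with fitted temperatures raised by 9.35 °C to match UV melts.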

[2] = melting temperature; fluorescence melt of hairpins on a sequencing array, two-state fit, raised by 9.35 °C to match UV melts; settings: sodium 0.088 M
How it was run: as §1

Sequence | folding enthalpy [1] [kcal/mol] | Tm [2] [°C]
GCGAGCTCTCGC ((((....)))) | -30.9 | 53.1
GATCGCTGGTGCGATC ((((((....)))))) | -34.2 | 68.6
GATCTGCTACAGATC ((((((...)))))) | -29.6 | 49.6
GGACTAGGAAACTAGCCC ((.((((....)))).)) | -24.5 | 42.1
GTCCATGGAAACATGAAC ((.((((....)))).)) | -18.5 | 36.4
GAGGAGAAATCCTC (((((....))))) | -21.8 | 43.4
GCATTATCGAAAGATTGC (((..(((....)))))) | -14.4 | 30.6
GATCAAGTGATTGATC ((((((....)))))) | -32.2 | 47.3
GATCTCTTCGAGATC ((((((...)))))) | -36.9 | 55.4
GATCCGCCCCCGGATC ((((((....)))))) | -40.6 | 56.5
GGGTTCCGAAAGGATCCC (((.(((....))).))) | -42.1 | 55.9
GTTGCCGAAAGGCGCAAC ((((((....)))..))) | -8.82 | 31.9
GAAGACGGAAACGTCTCC (.(((((....))))).) | -12.6 | 39.3
GGGAACGAAAGTTCCCCC ((((((....)))..))) | -9.06 | 68.4
GATCCAGTGCTGGATC ((((((....)))))) | -47.8 | 52.8
GGCAGCGAAAGCTGAGCC ((((((....)))..))) | -14.1 | 51.9
GCCACAACGAAAGTTGGC (((..(((....)))))) | -15.3 | 48.5
GCCGTCGGAAACGACAGC ((.((((....)))).)) | -16.6 | 53
GATCCTTGGTAGGATC ((((((....)))))) | -31.6 | 51.1
GATCCGAACGCGGATC ((((((....)))))) | -39.6 | 55.1
CGTTCGGAAACGATCACG ((((((....)))..))) | -13.9 | 30.9
GATCACGCGAGTGATC ((((((....)))))) | -33.8 | 68.8
GTGATCGAAAGATTTCAC ((((((....)))..))) | -14.3 | 27.6

Sequence | folding enthalpy [1] [kcal/mol] | Tm [2] [°C]
GAATGTGCGAAAGCATTC (((..(((....)))))) | -9.5 | 29.3
GCCGCCGAAAGGCTAGGC ((((((....)))..))) | -27.9 | 60.5
GCGGGACGAAAGTCCGC (((.(((....)))))) | -23.1 | 69.2
GTCAGGTCGAAAGACGAC (((..(((....)))))) | -16.8 | 43.1
GCGATCGTTCGC ((((....)))) | -29 | 50.4
GCAGACGAAAGTCTTTGC ((((((....)))..))) | -14.4 | 37.1
GATCGAAAATCGATC ((((((...)))))) | -29.9 | 47.6
GGGAGCGAAAGCTCGCCC ((((((....)))..))) | -11.6 | 52.7
GGTATGCGAAAGCAAACC (((.(((....))).))) | -30.2 | 53
GTTACCGAAAGGTAGAAC ((((((....)))..))) | -10.1 | 29.3
GACCCGCGAAAGCGAGTC (((.(((....))).))) | -26.7 | 55.7
GAGACGCGAAAGCGCTC (((.(((....)))))) | -14.3 | 50
GGGGTAACGAAAGTTCCC (((..(((....)))))) | -23.8 | 49.9
GGCGAAGGAAACTTTGCC (((.(((....))).))) | -35.8 | 53.2
GAGGGCCGAAAGGCCTC (((.(((....)))))) | -9.74 | 52.6
GATCAACGCTTTGATC ((((((....)))))) | -44.1 | 46.4
GATCCATACATGGATC ((((((....)))))) | -50.8 | 55.8
CGATGCGGAAACGCGTCG (((.(((....))).))) | -47.4 | 62.1
GTCTAAGGAAACTCAGAC ((((.((....)).)))) | -11.5 | 26.6
CGCATTCGGAAACGAGCG (((..(((....)))))) | -25.9 | 36.9
GTTCGGCCGAAAGGCAAC (((..(((....)))))) | -6.89 | 31.3
GCTTAAGGAAACTCAAGC ((((.((....)).)))) | -17.8 | 28.3
GGGGTCGAAAGACTACCC ((((((....)))..))) | -18 | 45.2
